Assay results as given in ChEMBL document CHEMBL1147976 (Eur J Med Chem, 2007).

Assays:
[1] = Binding affinity to DNA by DNA-methyl green bioassay; set-up: species or system Homo sapiens
How it was run: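 Absorbance at 630 nm read at start and after 24 h dark at room temperature. Readings corrected for initial value, normalized to untreated complex. IC50 = 50% drop in DNA-related absorbance.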

Leishmania infantum [2] = assay: Antipromastigote activity against Leishmania infantum; format: functional, organism-based
How it was run: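 L. infantum MHOM/FR/78/LEM75 late log-phase promastigotes in phenol-red-free RPMI with 12% foetal calf serum and 10% Alamar Blue. Concentration range added to duplicate cultures, final DMSO below 5%. Incubated 48 h at 25 C. Alamar Blue reduction read by absorbance at 570 and 630 nm. IC50 = concentration giving 50% reduction of Alamar Blue versus control.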

THP-1 = assay: Cytotoxicity against human THP1 cells; format: cell-based
How it was run: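 Late log-phase human monocytes in RPMI with 10% Alamar Blue and 10% foetal calf serum. Concentration range in duplicate cultures, final DMSO below 5%. Incubated 72 h at 37 C, 5% CO2. Alamar Blue reduction measured as absorbance at 570 and 630 nm. IC50 based on reduction relative to control culture.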

Leishmania infantum [3] = assay: Antiamastigote activity against Leishmania infantum; format: functional, organism-based
[4] = Toxicity in human macrophages; format: cell-based; details: macrophage

| SMILES | IC50 [1] [µM] | IC50 (Leishmania infantum [2]) [µM] | IC50 (THP-1) [µM] | IC50 (Leishmania infantum [3]) [µM] | Activity [4] |
| --- | --- | --- | --- | --- | --- |
| CC(=O)Nc1ccc2cc3ccc(NC(C)=O)cc3nc2c1 | > 250 | 342 | 738 | 4.5 |  |
| COc1ccc(C(=O)Nc2ccc3cc4ccc(NC(C)=O)cc4nc3c2)cc1OC | > 250 | 203 | 2.1 | 1.3 |  |
| O=C(Nc1ccc2cc3ccc(NC(=O)c4ccc(Cl)cc4)cc3nc2c1)c1ccc(Cl)cc1 | > 250 | 0.11 | 2.49 | 0.2 |  |
| CCC(=O)Nc1ccc2cc3ccc(NC(=O)CC)cc3nc2c1 | 171 | 160 | 23.2 | 7.7 |  |
| O=C(Nc1ccc2cc3ccc(NC(=O)c4ccc(F)cc4)cc3nc2c1)c1ccc(F)cc1 | > 250 | 1.7 | 0.77 | 0.03 |  |
| C[C@@H]1[C@H](O)[C@@H](C)/C=C/C=C/C=C/C=C/C=C/C=C/C=C/[C@H](O[C@@H]2O[C@H](C)[C@@H](O)[C@H](N)[C@@H]2O)C[C@@H]2O[C@](O)(C[C@@H](O)C[C@@H](O)[C@H](O)CC[C@@H](O)C[C@@H](O)CC(=O)O[C@H]1C)C[C@H](O)[C@H]2C(=O)O [AMPHOTERICIN B] |  | 0.38 | 154 | 0.14 |  |
| COc1cccc2c1C(=O)c1c(O)c3c(c(O)c1C2=O)C[C@@](O)(C(=O)CO)C[C@@H]3O[C@H]1C[C@H](N)[C@H](O)[C@H](C)O1 [DOXORUBICIN] | 1.38 |  |  |  |  |
| O=C(Nc1ccc2cc3ccc(NC(=O)c4ccccc4)cc3nc2c1)c1ccccc1 | > 250 | 4.31 | 110 | 1.1 |  |
| COc1ccc(C(=O)Nc2ccc3cc4ccc(NC(=O)c5ccc(OC)cc5)cc4nc3c2)cc1 | > 250 | 4.8 | 13.4 | 1.1 |  |
| CC(=O)Nc1ccc2cc3ccc(NC(=O)c4ccc(Cl)cc4)cc3nc2c1 | > 250 | 11.5 | 1.9 | 2.9 |  |
| COc1ccc(C(=O)Nc2ccc3cc4ccc(NC(C)=O)cc4nc3c2)cc1 | > 250 | 86.9 | 1.76 |  | Toxic |
| Nc1ccc2cc3ccc(N)cc3nc2c1 [PROFLAVINE] | > 250 | 1.3 | 2.21 | 0.12 |  |
| CC(=O)Nc1ccc2cc3ccc(NC(=O)c4ccc(F)cc4)cc3nc2c1 | > 250 | 133 | 1.1 | 0.67 |  |
| CCCC(=O)Nc1ccc2cc3ccc(NC(=O)CCC)cc3nc2c1 | 102 | 46.7 | 18.9 | 12.8 |  |
| COc1ccc(C(=O)Nc2ccc3cc4ccc(NC(=O)c5ccc(OC)c(OC)c5)cc4nc3c2)cc1OC | > 250 | 16.1 | 26.8 | 0.8 |  |
| CC(=O)Nc1ccc2cc3ccc(N)cc3nc2c1 | 59.1 | 90.8 | 4.7 |  | Toxic |
| CC(=O)Nc1ccc2cc3ccc(NC(=O)c4ccccc4)cc3nc2c1 | > 250 | 186 | 5.4 |  | Toxic |
